The subject of assay [1] is P. aeruginosa QS system. To be noted: cited from earlier work.
Assay [2] has as its system pyocyanin. Put plainly: Pyocyanin secretion assay. In kind it is cell-based, Pseudomonas aeruginosa. To be noted: 0.08 μM, 20 h. The method, boiled down:
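P. aeruginosa was cultured with 0.08 μM test compound at 37 °C for about 20 h to OD600 2. Pigment was extracted from about 10 mL of supernatant with chloroform, back-extracted into 0.2 M HCl, and pyocyanin read at A520.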

The subject of assay [3] is P. aeruginosa. As to the kind of experiment: Bacterial viability assay. In kind it is cell-based, Pseudomonas aeruginosa. Put shortly: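 Broth dilution in 96-well plates. Test compound at 0.5–6 μg mL−1 in 0.5 μg mL−1 steps was mixed 1:1 by volume with log-phase P. aeruginosa at 10^6 CFU mL−1 and incubated at 37 °C for 22–24 h. Growth was read as OD600, with wells in duplicate.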

The subject of assay [4] is P. aeruginosa biofilm. As to the kind of experiment: Biofilm inhibition assay. In kind it is cell-based, Pseudomonas aeruginosa. The conditions noted are these: 0.08 μM, 48 h, static, versus negative control.
Assay [5] has as its system P. aeruginosa PAO1. As to the kind of experiment: Mouse wound infection model. In kind it is in vivo. To be noted: 2 mg kg^−1 topical twice daily, 48 h post-infection. The method, boiled down:
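Female BALB/c mice (6–8 weeks, 18–22 g, n = 5 per group) had hair removed and a ~2 mm × 2 mm excisional flank wound made. The wound received ~5 × 10^8 CFU of PBS-washed static overnight PAO1 in 10 μL. Test compound at 2 mg kg−1 in cream was applied topically twice daily; vehicle cream served as control. At 48 h post-infection lesions were excised, homogenised and serially diluted for CFU.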

Assay [6] relates to hitAB gene knockout P. aeruginosa mutant (ΔhitAB). As to the kind of experiment: Gallium uptake assay by ICP-MS, ΔhitAB mutant. The format is cell-based, Pseudomonas aeruginosa. To be noted: 0.16 μM, ICP-MS over time. The method, boiled down:
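Wild-type and ΔhitAB P. aeruginosa overnight cultures were diluted to OD600 0.1 with 0.16 μM test compound. 5 mL aliquots were taken hourly up to 5 h. Pellets were washed ×3 in PBS with 1 mM EDTA, digested in 70% nitric acid at 60 °C for 2 h, diluted to 2% HNO3 and analysed for gallium by ICP-MS.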

The test system of assay [7] is P. aeruginosa established biofilms. Put plainly: Biofilm eradication assay. The conditions noted are these: 40 μM, third day, 48 h-old biofilm, control = 100%. The format is cell-based, Pseudomonas aeruginosa. The method, boiled down: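 P. aeruginosa was grown in M9 in 6-well plates at 37 °C for 48 h to form mature biofilm. Test compound was then added at 10, 20 or 40 μM and culture continued 2 or 3 days. Wells were PBS-washed ×3, dried, stained with 0.1% crystal violet for 15 min, rinsed, solubilised in 30% acetic acid and read at A595. Untreated was set to 100%; triplicates.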

For the compound `O=c1cc(-c2ccccc2)oc2cc(O)c(O)c(O)c12` [Baicalein], the “Activity against P. aeruginosa QS system” value in assay [1] was “antagonists against P. aeruginosa QS system”.
`O=c1cc(-c2ccccc2)oc2cc(O)cc(O)c12` [Chrysin]: the “Activity against P. aeruginosa QS system” value in assay [1] is recorded as “antagonists against P. aeruginosa QS system”.
`O=C1C[C@@H](c2ccc(O)cc2)Oc2cc(O)cc(O)c21` [Naringenin]: the “Activity against P. aeruginosa QS system” value in assay [1] is “antagonists against P. aeruginosa QS system”.
What is called IC50 is the midpoint of a concentration-inhibition curve. Read a high IC50 as weaker potency. Take `O=[N+]([O-])[O-].O=[N+]([O-])[O-].O=[N+]([O-])[O-].[Ga+3]` [Ga(NO3)3]: the “Decrease in pyocyanin secretion” value in assay [2] was found to be 47%. In addition, the IC50 in assay [3] came out at 3.11 µg/mL. For the same compound, the “Reduction of biofilm formation” value in assay [4] is “approximately 50%”. In addition, the “Lower number of CFU of P. aeruginosa compared to the control group” value in assay [5] stood at 2 log. Moreover, in assay [6], the “Gallium uptake rate of ΔhitAB mutant compared to WT” value is “significantly abrogated”. The same compound displayed a Biofilms remained in assay [7] of 30%.
